In assay [1] the target is T1, Alpha-1A adrenergic receptor (Homo sapiens, UniProt P35348).
T1 sequence (P35348 whole entry): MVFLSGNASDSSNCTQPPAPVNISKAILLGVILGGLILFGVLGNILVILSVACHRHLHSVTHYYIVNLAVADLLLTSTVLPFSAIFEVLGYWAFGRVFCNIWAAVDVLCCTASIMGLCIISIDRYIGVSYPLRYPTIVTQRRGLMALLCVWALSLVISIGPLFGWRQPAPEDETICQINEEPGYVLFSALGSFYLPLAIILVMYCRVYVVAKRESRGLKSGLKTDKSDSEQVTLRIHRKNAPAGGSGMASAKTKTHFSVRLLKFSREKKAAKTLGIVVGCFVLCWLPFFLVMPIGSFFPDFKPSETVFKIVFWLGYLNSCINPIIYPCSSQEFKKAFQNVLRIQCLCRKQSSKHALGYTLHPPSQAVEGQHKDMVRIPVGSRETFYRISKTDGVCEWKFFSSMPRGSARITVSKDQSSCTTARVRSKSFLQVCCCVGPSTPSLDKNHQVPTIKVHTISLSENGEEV
Nature of the assay: Displacement of [3H]prazosin from human adrenergic alpha1A expressed in CHO cells. The class given is cell-based. The method in brief:
(§1)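 Membranes (30 µg protein) from CHO cells stably expressing each cloned human α1 subtype, labelled with [3H]prazosin. Nonspecific binding with 10 µM phentolamine. Stopped with ice-cold Tris–HCl and filtration on 0.2% polyethyleneimine-treated glass-fibre filters. Ki from IC50 by Cheng–Prusoff, nonlinear fitting. Mean ± SE of 2–3 experiments in triplicate.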
In general terms: In a radioligand displacement assay an active substance lowers the binding of a labelled ligand.

Assay [2] concerns the target T2, Alpha-1B adrenergic receptor (Homo sapiens, UniProt P35368).
T2 sequence (P35368 whole entry): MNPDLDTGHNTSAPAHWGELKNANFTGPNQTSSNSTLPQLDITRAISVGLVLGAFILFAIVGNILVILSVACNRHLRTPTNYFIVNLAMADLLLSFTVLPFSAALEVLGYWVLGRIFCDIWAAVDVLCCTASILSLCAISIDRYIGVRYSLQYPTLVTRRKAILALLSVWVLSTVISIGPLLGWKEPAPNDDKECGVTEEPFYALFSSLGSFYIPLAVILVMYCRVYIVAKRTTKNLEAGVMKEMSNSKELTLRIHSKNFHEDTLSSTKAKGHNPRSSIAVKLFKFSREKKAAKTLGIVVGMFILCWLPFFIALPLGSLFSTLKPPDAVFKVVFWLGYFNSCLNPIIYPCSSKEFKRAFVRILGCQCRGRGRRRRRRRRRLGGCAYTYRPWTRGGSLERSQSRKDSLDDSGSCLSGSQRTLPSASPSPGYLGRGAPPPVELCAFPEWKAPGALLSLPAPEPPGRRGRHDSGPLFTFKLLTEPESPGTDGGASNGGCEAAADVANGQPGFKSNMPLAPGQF
Nature of the assay: Displacement of [3H]prazosin from human adrenergic Alpha-1B expressed in CHO cells. In kind it is cell-based. The method in brief:
as §1

The target of assay [3] is T3, Alpha-1B adrenergic receptor (Rattus norvegicus) (UniProt P15823).
T3 sequence (whole entry): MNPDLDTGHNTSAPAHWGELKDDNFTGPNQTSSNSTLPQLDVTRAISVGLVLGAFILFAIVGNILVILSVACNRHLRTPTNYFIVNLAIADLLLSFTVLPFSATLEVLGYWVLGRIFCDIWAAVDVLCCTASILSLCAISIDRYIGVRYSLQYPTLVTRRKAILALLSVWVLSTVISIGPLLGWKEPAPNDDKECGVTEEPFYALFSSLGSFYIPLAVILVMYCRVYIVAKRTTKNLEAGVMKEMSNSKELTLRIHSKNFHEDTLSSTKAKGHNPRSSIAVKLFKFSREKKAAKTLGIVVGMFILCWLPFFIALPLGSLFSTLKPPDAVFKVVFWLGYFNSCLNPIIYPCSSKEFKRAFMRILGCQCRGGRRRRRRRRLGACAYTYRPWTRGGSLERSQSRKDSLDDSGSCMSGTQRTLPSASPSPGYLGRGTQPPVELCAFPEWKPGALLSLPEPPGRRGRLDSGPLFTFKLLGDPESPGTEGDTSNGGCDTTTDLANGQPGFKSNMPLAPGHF
Briefly: Antagonist activity at adrenergic Alpha-1B receptor in Wistar rat spleen assessed as inhibition of […]-indcuced contraction. The class given is functional, tissue-based.

Molecules are shown by their SMILES.

As for `CCOc1ccccc1OCCNCCOc1ccccc1OCc1ccccc1`, the Ki in assay [1] was 2 nM; in assay [2], 12.6 nM. The pKb in assay [3] was found to be 7.94.
With `c1ccc(COc2ccccc2OCCNCCOc2ccccc2)cc1`, the Ki in assay [1] was 10 nM; in assay [2], 100 nM. Besides, the pKb in assay [3] was found to be 7.74.
The corresponding values for `COc1cccc(OC)c1[S+]([O-])CCNCCOc1ccccc1OCc1ccccc1` (centres undefined) are 20 nM, 15.8 nM and 7.65.
As for `Cc1cccc(C)c1OCCNCCOc1ccccc1OCc1ccccc1`, the Ki was 7.94 nM in assay [1] and 100 nM in assay [2]. Moreover, in assay [3], the pKb was 7.78.
The corresponding values for `CCOc1cccc(OCC)c1OCCNCCOc1ccccc1OCc1ccccc1` are 3.16 nM, 0.794 nM and 8.57.
In the case of `COc1cccc(OC)c1SCCNCCOc1ccccc1OCc1ccccc1`, the Ki is 3.16 nM in assay [1] and 0.501 nM in assay [2]. The pKb in assay [3] was found to be 8.57.
The corresponding values for `COc1ccccc1OCCNCCOc1ccccc1OCc1ccccc1` are 3.16 nM, 20 nM and 7.89.
As to `COc1cccc(OC)c1CCCNCCOc1ccccc1OCc1ccccc1`, the values for the Ki in assay [1] and in assay [2] were 9.77 nM and 6.92 nM, respectively. The pKb in assay [3] turned out to be 7.34.
The like results for `COc1cccc(Cl)c1OCCNCCOc1ccccc1OCc1ccccc1` were, in that order, 2.51 nM, 7.94 nM and 7.84.
Turning to `Clc1cccc(Cl)c1OCCNCCOc1ccccc1OCc1ccccc1`, the Ki is 6.31 nM in assay [1] and 79.4 nM in assay [2]. Besides, in assay [3], the negative logarithm of the Kb (pKb) was 7.75.
As for `Oc1cccc(O)c1OCCNCCOc1ccccc1OCc1ccccc1`, the Ki in assay [1] was 5.01 nM; in assay [2], 100 nM. In addition, the pKb in assay [3] was determined as 7.02.
The like results for `COc1cccc(C)c1OCCNCCOc1ccccc1OCc1ccccc1` were, in that order, 2.51 nM, 5.01 nM and 7.91.
For the molecule `COc1cccc([N+](=O)[O-])c1OCCNCCOc1ccccc1OCc1ccccc1`, the Ki was 1.12 nM in assay [1] and 5.01 nM in assay [2]. Also, in assay [3], the pKb worked out at 8.19.

One may read the Ki as the dissociation constant of the complex between target and ligand, obtained from inhibition or displacement. A higher Ki goes with a looser hold on the target. Broadly, the pKb is the negative decadic logarithm of the Kb, by convention in mol/L.
